Measurements of several laboratories.
Lines come from different studies, so protocols differ.
Organism: Staphylococcus aureus
Read-out: microbial killing

For COc1c(C)c(OCc2ccccc2)c(C)c(O)c1C(=O)/C=C/c1ccccc1, the MBC was > 5000 µg/mL (broth dilution; ATCC25923).
COc1cc(Cc2cnc(N)nc2N)cc(OC)c1OC has an MBC of 2 µg/mL (broth dilution; 48 h).
CCCCCCCCCC(=O)Oc1c(C)c(O)c(C(=O)/C=C/c2ccccc2)c(OC)c1C has an MBC of > 5000 µg/mL (broth dilution; ATCC25923).
CCCCCCCCCCCCCCCC#CC(=O)O gave an MBC of 15.6 µg/mL.
With CCn1cc(C(=O)O)c(=O)c2cc(F)c(N3CCNCC3)cc21 the MBC was 2 µM (broth dilution; ATCC6538).
With Cc1cc(/C=C2\Sc3ccccc3N2CCCN2CCC(C)CC2)c2ccccc2[n+]1C.[I-] the MBC was 8 µg/mL (ATCC29213).
For O=C(O)CN1C(=O)/C(=C/c2c3ccccc3c(-c3ccc(N(c4ccccc4)c4ccccc4)cc3)c3ccccc23)SC1=S, the MBC was > 1000 µg/mL (broth dilution; ATCC6538).
CCCCCCCCCCCC(=O)Oc1c(C)c(O)c(C(=O)/C=C/c2ccccc2)c(OC)c1C gave an MBC of > 5000 µg/mL (broth dilution; ATCC25923).
The MBC of CC(=O)NC[C@H]1CN(c2ccc(N3CCOCC3)c(F)c2)C(=O)O1 is reported as > 64 µM (broth dilution; ATCC6538).
O=C1NC(=S)S/C1=C\c1ccc(-c2ccc(N(c3ccccc3)c3ccccc3)cc2)cc1 has an MBC of > 1000 µg/mL (broth dilution; ATCC43300).
With CCOC(=O)c1c(N)csc1-c1cn(-c2ccccc2)nc1-c1ccc(C)cc1 the MBC was 0.125 µg/mL (broth dilution).
With CCCCCOc1c(OC)cc(NC(C)CCCNC(=S)NCCCC(C)Nc2cc(OC)c(OCCCCC)c3c(CC)ccnc23)c2nccc(CC)c12.Cl.Cl (centres unmarked) the MBC was 10 to 20 µg/mL (ATCC43300 MRSA; drug-resistant strain).
For COc1c(C)c(OC)c2c(c1C)OC(c1ccccc1)CC2=O (centres unmarked), the MBC was > 5000 µg/mL (broth dilution; ATCC25923).
O=C1NC(=S)S/C1=C\c1ccc(-c2ccc(N(c3ccccc3)c3ccccc3)cc2)c2ccccc12 gave an MBC of > 1000 µg/mL (broth dilution; ATCC43300).
With CCCCCC(=O)Oc1c(C)c(O)c(C(=O)/C=C/c2ccccc2)c(OC)c1C the MBC was > 5000 µg/mL (broth dilution; ATCC25923).
O=C(O)CN1C(=O)/C(=C/c2ccc(-c3ccc(N(c4ccccc4)c4ccccc4)cc3)c3ccccc23)SC1=S has an MBC of > 1000 µg/mL (broth dilution; ATCC43300).
For COc1cc(NC(C)CCCNC(=O)c2ccncc2C(=O)NCCCC(C)Nc2cc(OC)cc3ccc(C(C)(C)C)nc23)c2nc(C(C)(C)C)ccc2c1.Cl (centres unmarked), the MBC was 10 to 20 µg/mL (ATCC43300 MRSA; drug-resistant strain).
O=C(O)CN1C(=O)/C(=C/c2ccc(-c3ccc(N(c4ccccc4)c4ccccc4)cc3)cc2)NC1=S gave an MBC of 3.9 µg/mL (broth dilution; ATCC25923).
The MBC of COc1c(C)c(OS(=O)(=O)c2ccc3ccccc3c2)c(C)c(OS(=O)(=O)c2ccc3ccccc3c2)c1C(=O)/C=C/c1ccccc1 is reported as > 5000 µg/mL (broth dilution; ATCC25923).
With O=C1NC(=S)N/C1=C\c1c2ccccc2c(-c2ccc(N(c3ccccc3)c3ccccc3)cc2)c2ccccc12 the MBC was > 1000 µg/mL (broth dilution; ATCC43300).
With O=C(O)c1cn(C2CC2)c2cc(N3CCNCC3)c(F)cc2c1=O the MBC was 0.5 µg/mL (broth dilution).
For CCCCCCCC(=O)Oc1c(C)c(O)c(C(=O)/C=C/c2ccccc2)c(OC)c1C, the MBC was > 5000 µg/mL (broth dilution; ATCC25923).
With O=C1NC(=S)N/C1=C\c1ccc(-c2ccc(N(c3ccccc3)c3ccccc3)cc2)c2ccccc12 the MBC was > 1000 µg/mL (broth dilution; ATCC25923).
